Active and inactive are the calls of the source. No cut-off for these calls is given here.
Legend:
HepG2 [1] = test: Induction of ARE in human HepG2 cells by luciferase assay; assay type: functional, cell-based
Procedure, shortened: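 Stably transfected HepG2 cells carrying an ARE-luciferase reporter. EC50 is the concentration giving activation halfway between the DMSO-control baseline and the maximum response at 20 µg/mL.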

[2] = biological target: T1, Prostaglandin G/H synthase 2 (Homo sapiens) (UniProt P35354); test: (§1) Inhibition of COX2
T1 sequence (whole entry): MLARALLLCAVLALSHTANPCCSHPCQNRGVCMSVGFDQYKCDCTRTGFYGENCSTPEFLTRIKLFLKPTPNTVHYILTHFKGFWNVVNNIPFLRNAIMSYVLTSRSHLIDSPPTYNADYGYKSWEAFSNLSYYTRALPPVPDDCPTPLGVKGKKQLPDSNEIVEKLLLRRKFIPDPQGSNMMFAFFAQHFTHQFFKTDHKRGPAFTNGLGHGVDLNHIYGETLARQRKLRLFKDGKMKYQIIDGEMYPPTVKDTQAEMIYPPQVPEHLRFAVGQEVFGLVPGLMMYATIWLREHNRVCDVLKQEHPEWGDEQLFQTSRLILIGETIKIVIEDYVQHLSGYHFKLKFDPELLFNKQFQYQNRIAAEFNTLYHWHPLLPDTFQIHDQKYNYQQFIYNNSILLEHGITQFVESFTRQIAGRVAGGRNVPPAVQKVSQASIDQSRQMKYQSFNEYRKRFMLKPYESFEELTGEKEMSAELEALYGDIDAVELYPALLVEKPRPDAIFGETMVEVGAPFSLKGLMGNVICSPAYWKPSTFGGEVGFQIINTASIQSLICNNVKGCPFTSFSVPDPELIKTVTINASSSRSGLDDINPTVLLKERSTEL
Procedure, shortened: (§2)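 COX-1 and COX-2 activity read out as PGE2 production. Indomethacin served as the positive control.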

[3] = biological target: Prostaglandin G/H synthase 1 (Homo sapiens) (UniProt P23219); test: Inhibition of COX1; procedure, shortened: as §2
HepG2 [4] = test: Cytotoxicity against human HepG2 cells; assay type: cell-based
[5] = biological target: T2, Prostaglandin G/H synthase 2 (Homo sapiens, UniProt P35354); test: as §1; procedure, shortened: as §2
T2 sequence (P35354 whole entry): T1 sequence (whole entry)

HepG2 [6] = test: Inhibition of TPA-induced NF-kappaB activation in human HepG2 cells by luciferase assay; assay type: functional, cell-based
Procedure, shortened: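 NFκB-luciferase reporter construct activated with TPA (phorbol ester). IC50 is the concentration that reduces TPA-activated NFκB luciferase activity by 50%.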

Chain of Prostaglandin G/H synthase 1 (Homo sapiens) (P23219 whole entry): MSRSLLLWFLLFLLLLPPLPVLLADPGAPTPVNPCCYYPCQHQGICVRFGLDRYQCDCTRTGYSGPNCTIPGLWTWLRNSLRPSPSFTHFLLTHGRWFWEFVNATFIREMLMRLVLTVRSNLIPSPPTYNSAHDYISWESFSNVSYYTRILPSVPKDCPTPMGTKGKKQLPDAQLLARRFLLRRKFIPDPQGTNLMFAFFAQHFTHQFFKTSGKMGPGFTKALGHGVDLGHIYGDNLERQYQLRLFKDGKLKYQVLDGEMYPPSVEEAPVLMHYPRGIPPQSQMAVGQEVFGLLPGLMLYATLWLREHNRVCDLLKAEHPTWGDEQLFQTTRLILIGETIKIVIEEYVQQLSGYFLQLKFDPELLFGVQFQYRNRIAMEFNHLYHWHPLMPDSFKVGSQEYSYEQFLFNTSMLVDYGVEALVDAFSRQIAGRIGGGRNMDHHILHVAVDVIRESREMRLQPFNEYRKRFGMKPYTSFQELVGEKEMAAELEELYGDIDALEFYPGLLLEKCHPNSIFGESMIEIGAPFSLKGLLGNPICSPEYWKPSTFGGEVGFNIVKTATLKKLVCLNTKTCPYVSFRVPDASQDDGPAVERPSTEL

Row | SMILES | EC50 (HepG2 [1]) | Activity [3] | IC50 [5] | IC50 (HepG2 [6]) | Activity [2] | Activity (HepG2 [4])
1 | O=c1cc(-c2ccccc2)oc2ccc3ccccc3c12 [BETA-NAPHTHOFLAVONE] | 8 µM | – | – | – | – | –
2 | CCCCCCCCCCCCCCCCCC(=O)O[C@H]1C[C@@H](O)[C@]2(C)[C@H]3CC[C@@H]4[C@@H]([C@@](C)(O)C/C=C/C(C)(C)OO)CC[C@@]4(C)[C@]3(C)CC[C@H]2C1(C)C [BRUGUIERIN C] | 15.7 µM | inactive | – | – | inactive | Non-toxic
3 | C[S+]([O-])CCCCN=C=S (stereo unspecified) [SULFORAPHANE] | 4 µM | – | – | – | – | –
4 | CCCCCCCCCCCCCCCCCC(=O)O[C@H]1C[C@@H](O)[C@]2(C)[C@H]3CC[C@@H]4[C@@H]([C@@](C)(O)CCC=C(C)C)CC[C@@]4(C)[C@]3(C)CC[C@H]2C1(C)C [BRUGUIERIN A] | 7.8 µM | inactive | 370 nM | 1400 nM | – | Non-toxic

Now from value to compound, other results behind:

Row | EC50 (HepG2 [1]) | Activity [3] | IC50 [5] | IC50 (HepG2 [6]) | SMILES | Activity [2] | Activity (HepG2 [4])
5 | 9.4 µM | inactive | – | – | CCCCCCCCCCCCCCCCCC(=O)O[C@H]1CC[C@]2(C)[C@H]3[C@H](O)C[C@@H]4[C@@H]([C@@](C)(O)CCC=C(C)C)CC[C@@]4(C)[C@]3(C)CC[C@H]2C1(C)C [BRUGUIERIN B] | inactive | Non-toxic
6 | 30 µM | – | – | – | O=c1cc(-c2ccc(Br)cc2)oc2ccccc12 | – | –

Reference: ChEMBL document CHEMBL1157298, “Bioactive dammarane triterpenes from the mangrove plant Bruguiera gymnorrhiza” (J Nat Prod, 2006)
